Reference: ChEMBL document CHEMBL4190191, “Cyclic Diarylheptanoids from Corylus avellana Green Leafy Covers: Determination of Their Absolute Configurations and Evaluation of Their Antioxidant and Antimicrobial Activities” (J Nat Prod, 2017)
Calls of active or inactive are those of the source. The calls are words filed in the database; no cut-off is given here.

Legend:
Plasma [1] = assay: Antioxidant activity in human plasma assessed as inhibition of H2O2-induced lipid peroxidation at 10 uM after 30 mins by TBARS assay relative to control; assay type: functional, cell-free
Method in brief: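 Fresh plasma from medication-free donors was incubated for 30 min at 37 °C with compound (0.1–100 μM) plus 2 mM H2O2. Lipid peroxidation was quantified as TBARS. Data are from 5–9 independent experiments, as mean ± SD.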

Plasma [2] = assay: Antioxidant activity in human plasma assessed as inhibition of H2O2/Fe2+-induced lipid peroxidation at 10 uM after 30 mins by TBARS assay relative to control; assay type: functional, cell-free
Method in brief: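 Human donor plasma was incubated for 30 min at 37 °C with compound at 10 μM plus 4.7 mM H2O2, 3.8 mM […] and 2.5 mM EDTA. Peroxidation was read as TBARS concentration.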

A549 = assay: Cytotoxicity against human A549 cells at 10 to 100 uM by MTT assay; assay type: cell-based; conditions: a549, 100 µM
Method in brief: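 A549 human lung adenocarcinoma cells were kept in DMEM with 10% FBS, 1% penicillin/streptomycin and 2 mM L-glutamine, at 37 °C under 5% CO2. Viability was measured by MTT assay after exposure to 10–100 μM.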

[3] = Cytotoxicity against human DeFew cells at 10 to 100 uM by MTT assay; assay type: cell-based
Method in brief: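 DeFew human B-lymphoma cells were maintained in RPMI 1640 with 10% FBS, 1% penicillin/streptomycin and 2 mM L-glutamine, in humidified 5% CO2 at 37 °C. Cells were exposed to 10–100 μM, and viability was read by MTT.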

Escherichia coli [4] = assay: Antimicrobial activity against Escherichia coli DSM 8579 assessed as growth inhibition at 10 ug per disc after 24 to 48 hrs (reference value: 0 millimeter); assay type: functional; conditions: read-out: DIZ
Bacillus cereus [5] = assay: Antimicrobial activity against Bacillus cereus DSM 4384 assessed as growth inhibition at 10 ug per disc after 24 to 48 hrs (reference value: 0 millimeter); assay type: functional; conditions: read-out: DIZ
Bacillus cereus [6] = assay: Antimicrobial activity against Bacillus cereus DSM 4313 assessed as growth inhibition at 10 ug per disc after 24 to 48 hrs (reference value: 0 millimeter); assay type: functional; conditions: read-out: DIZ
Pseudomonas aeruginosa [7] = assay: Antimicrobial activity against Pseudomonas aeruginosa DSM 50071 assessed as growth inhibition at 10 ug per disc after 24 to 48 hrs (reference value: 0 millimeter); assay type: functional; conditions: read-out: DIZ
Staphylococcus aureus [8] = assay: Antimicrobial activity against Staphylococcus aureus DSM 25923 assessed as growth inhibition at 10 ug per disc after 24 to 48 hrs (reference value: 0 millimeter); assay type: functional; conditions: read-out: DIZ
Escherichia coli [9] = assay: Antimicrobial activity against Escherichia coli DSM 8579 assessed as growth inhibition at 20 ug per disc after 24 to 48 hrs (reference value: 0 millimeter); assay type: functional; conditions: read-out: DIZ
Bacillus cereus [10] = assay: Antimicrobial activity against Bacillus cereus DSM 4384 assessed as growth inhibition at 20 ug per disc after 24 to 48 hrs (reference value: 0 millimeter); assay type: functional; conditions: read-out: DIZ
Bacillus cereus [11] = assay: Antimicrobial activity against Bacillus cereus DSM 4313 assessed as growth inhibition at 20 ug per disc after 24 to 48 hrs (reference value: 0 millimeter); assay type: functional; conditions: read-out: DIZ
Pseudomonas aeruginosa [12] = assay: Antimicrobial activity against Pseudomonas aeruginosa DSM 50071 assessed as growth inhibition at 20 ug per disc after 24 to 48 hrs (reference value: 0 millimeter); assay type: functional; conditions: read-out: DIZ
Staphylococcus aureus [13] = assay: Antimicrobial activity against Staphylococcus aureus DSM 25923 assessed as growth inhibition at 20 ug per disc after 24 to 48 hrs (reference value: 0 millimeter); assay type: functional; conditions: read-out: DIZ
Bacillus cereus [14] = assay: Antimicrobial activity against Bacillus cereus DSM 4384 assessed as growth inhibition at 40 ug per disc after 24 to 48 hrs (reference value: 0 millimeter); assay type: functional; conditions: read-out: DIZ
Escherichia coli [15] = assay: Antimicrobial activity against Escherichia coli DSM 8579 assessed as growth inhibition at 40 ug per disc after 24 to 48 hrs (reference value: 0 millimeter); assay type: functional; conditions: read-out: DIZ
Bacillus cereus [16] = assay: Antimicrobial activity against Bacillus cereus DSM 4313 assessed as growth inhibition at 40 ug per disc after 24 to 48 hrs (reference value: 0 millimeter); assay type: functional; conditions: read-out: DIZ
Pseudomonas aeruginosa [17] = assay: Antimicrobial activity against Pseudomonas aeruginosa DSM 50071 assessed as growth inhibition at 40 ug per disc after 24 to 48 hrs (reference value: 0 millimeter); assay type: functional; conditions: read-out: DIZ
Staphylococcus aureus [18] = assay: Antimicrobial activity against Staphylococcus aureus DSM 25923 assessed as growth inhibition at 40 ug per disc after 24 to 48 hrs (reference value: 0 millimeter); assay type: functional; conditions: read-out: DIZ
Bacillus cereus [19] = assay: Antimicrobial activity against Bacillus cereus DSM 4313 assessed per disc after 24 hrs by resazurin dye-based microtiter-plate assay; assay type: functional
Method in brief: (§1)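 Resazurin microtiter-plate broth dilution. Samples in DMSO were twofold serially diluted in Mueller-Hinton broth with isosensitized broth and resazurin indicator. Bacteria were added to about 5 × 10^5 cfu/mL. Ciprofloxacin served as positive control and DMSO as negative control. Plates were run in triplicate at 37 °C for 24 h. MIC is the lowest concentration […].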

Bacillus cereus [20] = assay: Antimicrobial activity against Bacillus cereus DSM 4384 assessed per disc after 24 hrs by resazurin dye-based microtiter-plate assay; assay type: functional; method in brief: as §1
Escherichia coli [21] = assay: Antimicrobial activity against Escherichia coli DSM 8579 assessed per disc after 24 hrs by resazurin dye-based microtiter-plate assay; assay type: functional; method in brief: as §1
Pseudomonas aeruginosa [22] = assay: Antimicrobial activity against Pseudomonas aeruginosa DSM 50071 assessed per disc after 24 hrs by resazurin dye-based microtiter-plate assay; assay type: functional; method in brief: as §1
Staphylococcus aureus [23] = assay: Antimicrobial activity against Staphylococcus aureus DSM 25923 assessed per disc after 24 hrs by resazurin dye-based microtiter-plate assay; assay type: functional; method in brief: as §1

Row | SMILES | inhibition (Plasma [1]) | inhibition (Plasma [2]) | Activity (A549) | Activity [3] | zone of inhibition at 10 µg/disc (Escherichia coli [4]) [mm] | zone of inhibition at 10 µg/disc (Bacillus cereus [5]) [mm] | zone of inhibition at 10 µg/disc (Bacillus cereus [6]) [mm] | zone of inhibition at 10 µg/disc (Pseudomonas aeruginosa [7]) [mm] | zone of inhibition at 10 µg/disc (Staphylococcus aureus [8]) [mm] | zone of inhibition at 20 µg/disc (Escherichia coli [9]) [mm] | zone of inhibition at 20 µg/disc (Bacillus cereus [10]) [mm] | zone of inhibition at 20 µg/disc (Bacillus cereus [11]) [mm] | zone of inhibition at 20 µg/disc (Pseudomonas aeruginosa [12]) [mm] | zone of inhibition at 20 µg/disc (Staphylococcus aureus [13]) [mm] | zone of inhibition at 40 µg/disc (Bacillus cereus [14]) [mm] | zone of inhibition at 40 µg/disc (Escherichia coli [15]) [mm] | zone of inhibition at 40 µg/disc (Bacillus cereus [16]) [mm] | zone of inhibition at 40 µg/disc (Pseudomonas aeruginosa [17]) [mm] | zone of inhibition at 40 µg/disc (Staphylococcus aureus [18]) [mm] | MIC (Bacillus cereus [19]) [µg] | also measured
1 | C[C@@H]1O[C@@H](Oc2c(-c3ccc(O)cc3)oc3cc(O)cc(O)c3c2=O)[C@H](O)[C@H](O)[C@H]1OC(=O)/C=C/c1ccc(O)cc1 | 31.8% | 39.7% | Non-Toxic | Non-Toxic | 3 | 5 | 2.33 | 0 | 5 | 4.33 | 5 | 3.33 | 0 | 6.67 | 9.67 | 8.66 | 5.33 | 9.67 | 10.7 |  | 
2 | COC(=O)CC(O)(CC(=O)O)C(=O)O (centres undefined) | inactive | inactive | Non-Toxic | Non-Toxic |  |  |  |  |  |  |  |  |  |  | 0 | 10 | 5.67 | 0 | 10.7 |  | 
3 | O=C1Cc2ccc(O)c(c2)-c2cc(ccc2O)C[C@@H](O)[C@@H](O)[C@@H](O)[C@H]1O (mixture of isomers) | 33.3% | 14.4% | Non-Toxic | Non-Toxic | 4.67 | 5.67 | 5.67 | 5 | 6.33 | 10 | 9.67 | 9.67 | 8.67 | 10 | 11.3 | 10.3 | 10.7 | 10 | 10.7 | 5 | MIC (Bacillus cereus [20]): 5 µg; MIC (Escherichia coli [21]): 10 µg; MIC (Pseudomonas aeruginosa [22]): 10 µg; MIC (Staphylococcus aureus [23]): 30 µg
4 | COC(=O)CC(O)(CC(=O)OC)C(=O)OC | inactive | inactive | Non-Toxic | Non-Toxic |  |  |  |  |  |  |  |  |  |  | 0 | 11.3 | 0 | 6.67 | 11.3 |  | 
5 | O=C1CCc2ccc(O)c(c2)-c2cc(ccc2O)C[C@@H](O)[C@H](O)[C@H]1O (mixture of isomers) | 32.2% | 24.4% | Non-Toxic | Non-Toxic | 9.33 | 5 | 5 | 4.67 | 0 | 9.67 | 5 | 5 | 4.67 | 0 | 10.7 | 11.7 | 10.7 | 10.7 | 5.67 | 4 | MIC (Bacillus cereus [20]): 4 µg; MIC (Escherichia coli [21]): 10 µg; MIC (Pseudomonas aeruginosa [22]): 10 µg; MIC (Staphylococcus aureus [23]): 30 µg
6 | O=C(O)CC(O)(CC(=O)O)C(=O)O [CITRIC ACID] | inactive | inactive | Non-Toxic | Non-Toxic |  |  |  |  |  |  |  |  |  |  | 0 | 10.7 | 10 | 9.33 | 10.7 |  | 
